From ChEMBL document CHEMBL3286282, “Synthesis and antiproliferative activity of novobiocin analogues as potential hsp90 inhibitors” (Eur J Med Chem, 2014)
Activity calls are given as the source filed them. No cut-off for these calls is given here.

Columns and labels:
[1] = test system: MCF7; assay: Cell cycle arrest in human MCF7 cells assessed as accumulation at S phase at 100 uM after 48 hrs by flow cytometry (reference value: 6%); type: functional
Outline: (§1)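 MCF-7 cells at 1.3 x 10^5 cells/mL exposed to 100 µM for 48 or 72 h, with DMSO control. Cells fixed in PBS/ethanol (30/70), then 10^4 cells incubated 30 min in PBS/0.2% Triton X-100/1 mM EDTA with propidium iodide (50 µg/mL) and RNase (0.5 mg/mL). Flow cytometry gave % cells per phase, with sub-G1 counted as apoptotic. Mean of two independent experiments.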

[2] = test system: MCF7; assay: Cell cycle arrest in human MCF7 cells assessed as accumulation at G2/M phase at 100 uM after 48 hrs by flow cytometry (reference value: 7%); type: functional; outline: as §1
[3] = test system: Caco-2; assay: Antiproliferative activity against human Caco2 cells assessed as inhibition of cell proliferation; type: functional, cell-based
[4] = test system: PC-3; assay: Growth inhibition of human PC3 cells after 72 hrs by MTS assay; type: functional; conditions: PC-3, 72 h
Outline: (§2)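 Myeloma RPMI 8226 and LP-1 cells and prostate PC-3 cells, grown in RPMI 1640 with 2 mM L-glutamine and 10% heat-inactivated FBS, seeded at 2500-5000 cells/well. Drug dilutions added after 24 h. After 72 h, MTS reagent added and A492 read 2 or 3 h later. Run in triplicate, with each experiment done at least twice. GI50 taken relative to vehicle-treated cells.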

[5] = test system: LP-1; assay: Growth inhibition of human LP-1 cells after 72 hrs by MTS assay; type: functional; conditions: LP-1, 72 h; outline: as §2
[6] = test system: MCF7; assay: Cell cycle arrest in human MCF7 cells assessed as accumulation at subG1 phase at 100 uM after 72 hrs by flow cytometry (reference value: 9.5%); type: functional; outline: as §1
[7] = test system: MCF7; assay: Cell cycle arrest in human MCF7 cells assessed as accumulation at G0/G1 phase at 100 uM after 72 hrs by flow cytometry (reference value: 60.5%); type: functional; outline: as §1
[8] = test system: RPMI-8226; assay: Growth inhibition of human RPMI8226 cells after 72 hrs by MTS assay; type: functional; conditions: RPMI-8226, 72 h; outline: as §2
[9] = test system: MCF7; assay: Cell cycle arrest in human MCF7 cells assessed as accumulation at subG1 phase at 100 uM after 48 hrs by flow cytometry (reference value: 5%); type: functional; outline: as §1
[10] = test system: IGROV-1; assay: Antiproliferative activity against human IGROV1 cells assessed as inhibition of cell proliferation; type: functional, cell-based
[11] = test system: MCF7; assay: Cell cycle arrest in human MCF7 cells assessed as accumulation at G0/G1 phase at 100 uM after 48 hrs by flow cytometry (reference value: 87%); type: functional; outline: as §1
[12] = test system: MCF7; assay: Antiproliferative activity against ER-positive human MCF7 cells assessed as cell viability at 0.1 mM after 72 hrs by MTT assay; type: functional; conditions: MCF7, 72 h, read-out: Activity
Outline: (§3)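 MCF-7 (ER-positive) cells in DMEM with 2 mM L-glutamine, penicillin/streptomycin and 10% charcoal-treated FCS, seeded at 2500-5000 cells/well. Drugs added 24 h later in serial dilutions from 10 mM DMSO stocks, then exposed 72 h. MTT (500 µg/mL) for 3 h at 37 °C, formazan dissolved in DMSO, A570 read minus A650. Sextuplicates, three experiments.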

[13] = test system: MCF7; assay: Growth inhibition of ER-positive human MCF7 cells after 72 hrs by MTT assay; type: functional; conditions: MCF7, 72 h; outline: as §3
[14] = test system: MCF7; assay: Cell cycle arrest in human MCF7 cells assessed as accumulation at G2/M phase at 100 uM after 72 hrs by flow cytometry (reference value: 19%); type: functional; outline: as §1
[15] = test system: MCF7; assay: Antiproliferative activity against human MCF7 cells assessed as inhibition of cell proliferation; type: functional, cell-based
[16] = test system: MDA-MB-231; assay: Antiproliferative activity against human MDA-MB-231 cells assessed as inhibition of cell proliferation; type: functional, cell-based
[17] = test system: MCF7; assay: Cell cycle arrest in human MCF7 cells assessed as accumulation at S phase at 100 uM after 72 hrs by flow cytometry (reference value: 20.5%); type: functional; outline: as §1
[18] = test system: MDA-MB-231; assay: Growth inhibition of ER-negative human MDA-MB-231 cells after 72 hrs by MTT assay; type: functional; conditions: MDA-MB-231, 72 h
Outline: (§4)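 ER-negative MDA-MB-231 cells and tamoxifen- or Faslodex-resistant MCF-7 cells, grown in DMEM with 10% charcoal-treated FCS and seeded at 2500-5000 cells/well. Drug serial dilutions added after 24 h from 10 mM DMSO stocks. After 72 h, MTT at 500 µg/mL for 3 h at 37 °C, then A570 read minus A650.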

[19] = test system: Ishikawa; assay: Antiproliferative activity against human Ishikawa cells assessed as inhibition of cell proliferation; type: functional, cell-based
[20] = Retardation factor of the compound using CH2Cl2/MeOH at ratio of 95:5 as solvent system; type: physicochemical
[21] = Retardation factor of the compound using CH2Cl2/AcOEt at ratio of 95:5 as solvent system; type: physicochemical
[22] = Retardation factor of the compound using CH2Cl2/MeOH at ratio of 9:1 as solvent system; type: physicochemical
[23] = Retardation factor of the compound using CH2Cl2 as solvent system; type: physicochemical
[24] = Retardation factor of the compound using CH2Cl2/AcOEt at ratio of 9:1 as solvent system; type: physicochemical
[25] = Retardation factor of the compound using c-hexane/AcOEt at ratio of 8:2 as solvent system; type: physicochemical
[26] = Retardation factor of the compound using c-hexane/AcOEt at ratio of 6:4 as solvent system; type: physicochemical
[27] = Retardation factor of the compound using Et2O/c-hexane at ratio of 8:2 as solvent system; type: physicochemical
[28] = biological target: Heat shock protein HSP 90-beta (Homo sapiens) (UniProt P08238); assay: Inhibition of HSP90 in human MCF7 cells assessed as ER-alpha degradation at 100 uM after 24 hrs by western blot analysis; type: cell-based
Heat shock protein HSP 90-beta (Homo sapiens), sequence (P08238 whole entry): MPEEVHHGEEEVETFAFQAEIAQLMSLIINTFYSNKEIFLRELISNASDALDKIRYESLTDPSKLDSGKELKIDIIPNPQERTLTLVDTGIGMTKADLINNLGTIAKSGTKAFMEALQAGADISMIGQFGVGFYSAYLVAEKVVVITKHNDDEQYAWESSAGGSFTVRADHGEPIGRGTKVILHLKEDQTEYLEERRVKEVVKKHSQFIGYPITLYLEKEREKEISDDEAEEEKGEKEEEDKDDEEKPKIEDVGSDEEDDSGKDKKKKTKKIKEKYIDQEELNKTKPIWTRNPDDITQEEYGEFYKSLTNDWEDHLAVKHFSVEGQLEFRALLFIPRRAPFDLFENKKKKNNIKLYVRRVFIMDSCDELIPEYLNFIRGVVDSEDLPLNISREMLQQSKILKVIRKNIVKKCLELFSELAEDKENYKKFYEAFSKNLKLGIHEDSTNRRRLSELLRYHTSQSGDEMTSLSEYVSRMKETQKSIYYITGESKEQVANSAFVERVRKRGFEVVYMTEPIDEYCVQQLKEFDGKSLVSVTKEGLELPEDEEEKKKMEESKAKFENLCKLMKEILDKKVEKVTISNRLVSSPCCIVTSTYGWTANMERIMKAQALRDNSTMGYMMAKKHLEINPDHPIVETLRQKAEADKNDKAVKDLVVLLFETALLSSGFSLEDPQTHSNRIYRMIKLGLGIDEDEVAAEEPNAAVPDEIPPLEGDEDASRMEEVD
Outline: (§5)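 MCF-7 cells grown to 50% confluence, exposed to 100 µM for 24 h with or without MG132 (5 µM). Lysed in Tris-HCl pH 7.5/NaCl/EGTA/Triton X-100 buffer with phosphatase and protease inhibitors. 20 µg protein run on SDS-PAGE. ERα probed with D12 monoclonal antibody (1 µg/mL, overnight 4 °C), detected by biotin/avidin-peroxidase. Nonspecific band used as loading control; DMSO as vehicle.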

[29] = Retardation factor of the compound using CH2Cl2/c-hexane at ratio of 9:1 as solvent system; type: physicochemical
[30] = biological target: Heat shock protein HSP 90-beta (Homo sapiens) (UniProt P08238); assay: Inhibition of HSP90 in human MCF7 cells assessed as induction of Raf degradation at 100 uM after 24 hrs by western blot analysis; type: cell-based
[31] = biological target: Heat shock protein HSP 90-beta (Homo sapiens) (UniProt P08238); assay: Inhibition of HSP90 in human MCF7 cells assessed as ER-alpha degradation at 100 uM after 24 hrs by western blot analysis in presence of proteasome inhibitor MG132; type: cell-based; outline: as §5
[32] = test system: MCF7; assay: Growth inhibition of tamoxifen-resistant human MCF7 cells after 72 hrs by MTT assay; type: functional; conditions: MCF7, 72 h; outline: as §4
[33] = test system: MCF7; assay: Ratio of novobiocin GI50 to compound GI50 for human MCF7 cells; type: functional
[34] = biological target: Heat shock protein HSP 90-beta (Homo sapiens) (UniProt P08238); assay: Inhibition of HSP90 in human MCF7 cells assessed as induction of Her2 degradation at 100 uM after 24 hrs by western blot analysis; type: cell-based
[35] = biological target: Heat shock protein HSP 90-beta (Homo sapiens) (UniProt P08238); assay: Inhibition of HSP90 in human MCF7 cells assessed as induction of Cdk4 degradation at 100 uM after 24 hrs by western blot analysis; type: cell-based
[36] = test system: MCF7; assay: Growth inhibition of Faslodex-resistant human MCF7 cells after 72 hrs by MTT assay; type: functional; conditions: MCF7, 72 h; outline: as §4
[37] = Retardation factor of the compound using Et2O as solvent system; type: physicochemical

## COc1ccc(C(=O)Nc2cc3cc(Br)ccc3n(C)c2=O)cc1
[1]
  Activity: 17.14%
[2]
  Activity: 48%
[3]
  IC50: 8 µM
[4]
  GI50: 10 µM
[5]
  GI50: 6.2 µM
[6]
  Activity: 47%
[7]
  Activity: 40.43%
[8]
  GI50: 5 µM
[9]
  Activity: 29.5%
[10]
  IC50: 5 µM
[11]
  Activity: 34.81%
[12]
  viability at 100 µM: 10%
[13]
  GI50: 7 µM
[14]
  Activity: 41.5%
[15]
  IC50: 7 µM
[16]
  IC50: 2 µM
[17]
  Activity: 18.09%
[18]
  GI50: 2 µM
[19]
  IC50: 2 µM

## Cc1c(O)ccc2c(NCCN3CCOCC3)c(NC(=O)c3ccc4c(c3)CCC(C)(C)O4)c(=O)oc12
[12]
  viability at 100 µM: 87%
[20]
  Rf: 0.2

## C#Cc1cc2c(OS(=O)(=O)c3ccc(C)cc3)c(NC(=O)c3ccc4c(c3)CCC(C)(C)O4)c(=O)oc2c(C)c1OC
[12]
  viability at 100 µM: 82%
[21]
  Rf: 0.5

## COc1c(C#CCN(C)C)cc2c(OS(=O)(=O)c3ccc(C)cc3)c(NC(=O)c3ccc4c(c3)CCC(C)(C)O4)c(=O)oc2c1C
[12]
  viability at 100 µM: 96%
[22]
  Rf: 0.22

## COc1ccc(-c2cc3c(OS(=O)(=O)c4ccc(C)cc4)c(NC(=O)c4ccc5c(c4)CCC(C)(C)O5)c(=O)oc3c(C)c2OC)cc1
[23]
  Rf: 0.27
[12]
  viability at 100 µM: 89%

## Cc1c(O)ccc2c(OS(=O)(=O)c3cccs3)c(NC(=O)c3ccc4c(c3)CCC(C)(C)O4)c(=O)oc12
[12]
  viability at 100 µM: 62%
[24]
  Rf: 0.23

## COc1c(Br)cc2c(OC)c(NC(=O)c3ccc4c(c3)CCC(C)(C)O4)c(=O)oc2c1C
[25]
  Rf: 0.19
[12]
  viability at 100 µM: 90%
[21]
  Rf: 0.59

## Cc1c(O)ccc2c(OS(C)(=O)=O)c(NC(=O)c3ccc4c(c3)CCC(C)(C)O4)c(=O)oc12
[26]
  Rf: 0.14
[12]
  viability at 100 µM: 61%

## COc1cc(C#Cc2cc3c(OS(=O)(=O)c4ccc(C)cc4)c(NC(=O)c4ccc5c(c4)CCC(C)(C)O5)c(=O)oc3c(C)c2OC)cc(OC)c1OC
[12]
  viability at 100 µM: 92%
[21]
  Rf: 0.48

## CC(=O)OC[C@H]1O[C@@H](Oc2ccc3c(N)c(NC(=O)c4ccc5c(c4)CCC(C)(C)O5)c(=O)oc3c2C)[C@H](OC(C)=O)[C@@H](OC(C)=O)[C@@H]1OC(C)=O
[12]
  viability at 100 µM: 71%
[27]
  Rf: 0.17

## CO[C@@H]1[C@@H](OC(N)=O)[C@@H](O)[C@H](Oc2ccc3c(O)c(NC(=O)c4ccc(O)c(CC=C(C)C)c4)c(=O)oc3c2C)OC1(C)C [NOVOBIOCIN]
[13]
  GI50: 260 µM

## Cc1c(O)ccc2c(OS(=O)(=O)c3ccc4cccnc4c3)c(NC(=O)c3ccc4c(c3)CCC(C)(C)O4)c(=O)oc12
[28]
  ER-alpha degradation (active/inactive): Active
[12]
  viability at 100 µM: 22%
[13]
  GI50: 64 µM
[24]
  Rf: 0.28

## COc1c(C#Cc2ccccc2)cc2c(OS(=O)(=O)c3ccc(C)cc3)c(NC(=O)c3ccc4c(c3)CCC(C)(C)O4)c(=O)oc2c1C
[29]
  Rf: 0.1
[12]
  viability at 100 µM: 90%

## CC(=O)OC[C@H]1O[C@@H](Oc2ccc3c(OS(=O)(=O)c4ccc(C)cc4)c(NC(=O)c4ccc5c(c4)CCC(C)(C)O5)c(=O)oc3c2C)[C@H](OC(C)=O)[C@@H](OC(C)=O)[C@@H]1OC(C)=O
[28]
  ER-alpha degradation (active/inactive): Active
[1]
  Activity: 5.5%
[2]
  Activity: 55%
[30]
  inhibition: inactive
[31]
  inhibition: inactive
[32]
  GI50: 30 µM
[33]
  Ratio: 40
[34]
  inhibition: inactive
[4]
  GI50: 25 µM
[5]
  GI50: 5 µM
[6]
  Activity: 27%
[7]
  Activity: 30%
[35]
  inhibition: inactive
[8]
  GI50: 2.5 µM
[9]
  Activity: 13%
[11]
  Activity: 40%
[12]
  viability at 100 µM: 10%
[27]
  Rf: 0.14
[13]
  GI50: 6 µM
[14]
  Activity: 60%
[17]
  Activity: 9.5%
[18]
  GI50: 10 µM
[36]
  GI50: 25 µM

## Cc1c(O)ccc2c(OS(=O)(=O)c3ccc4ccccc4c3)c(NC(=O)c3ccc4c(c3)CCC(C)(C)O4)c(=O)oc12
[28]
  ER-alpha degradation (active/inactive): Active
[37]
  Rf: 0.3
[12]
  viability at 100 µM: 33%
[13]
  GI50: 67 µM

## COc1ccc(C#Cc2cc3c(OS(=O)(=O)c4ccc(C)cc4)c(NC(=O)c4ccc5c(c4)CCC(C)(C)O5)c(=O)oc3c(C)c2OC)cc1
[23]
  Rf: 0.2
[12]
  viability at 100 µM: 89%

## Cc1ccc(S(=O)(=O)Oc2c(NC(=O)c3ccc4c(c3)CCC(C)(C)O4)c(=O)oc3c(C)c(O)ccc23)cc1
[28]
  ER-alpha degradation (active/inactive): Active
[31]
  inhibition: inactive

## Cc1ccc(S(=O)(=O)Oc2c(NC(=O)c3ccc4c(c3)CCC(C)(C)O4)c(=O)oc3c(C)c(O)c(Br)cc23)cc1
[26]
  Rf: 0.39
[12]
  viability at 100 µM: 65%
